Source: ChEMBL document CHEMBL1177799 (Bioorg Med Chem Lett, 2010)

Tested on: not listed separately
Assay: Extrapolated AUC in Han Wistar rat at 50 mg/kg, po up to 24 hrs by LC-MS analysis
Format: ADME, organism-based
Parameters: time < 24 hr, dose 50 mg/kg, route oral
Settings: in vivo

Row | AUC at 24 h [ng·h/mL] | Compound
1 | 74400 | CCN(C(C)=O)c1ccc(OC)c2nc(NC(=O)c3ccnn3C)sc12

Tested on: not listed separately
Assay: Volume of distribution in Han Wistar rat at 2.5 mg/kg, iv up to 24 hrs by LC-MS analysis
Format: ADME, organism-based
Parameters: dose 2.5 mg/kg, route intravenous
Settings: in vivo
In short: (§1)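 Male Han Wistar rats (n = 4) received a single 2.5 mg/kg intravenous tail-vein injection in DMA/PEG 400/40% HPBCD/H₂O. Plasma was sampled up to 24 h after dosing, and plasma drug levels were measured by LC–MS to derive the PK parameters.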

Row | Vd [L/kg] | Compound
2 | 3 | CCN(C(C)=O)c1ccc(OC)c2nc(NC(=O)c3ccnn3C)sc12

Biological target: T1, Adenosine receptor A3 (Homo sapiens, UniProt P0DMS8)
T1 sequence (P0DMS8 whole entry): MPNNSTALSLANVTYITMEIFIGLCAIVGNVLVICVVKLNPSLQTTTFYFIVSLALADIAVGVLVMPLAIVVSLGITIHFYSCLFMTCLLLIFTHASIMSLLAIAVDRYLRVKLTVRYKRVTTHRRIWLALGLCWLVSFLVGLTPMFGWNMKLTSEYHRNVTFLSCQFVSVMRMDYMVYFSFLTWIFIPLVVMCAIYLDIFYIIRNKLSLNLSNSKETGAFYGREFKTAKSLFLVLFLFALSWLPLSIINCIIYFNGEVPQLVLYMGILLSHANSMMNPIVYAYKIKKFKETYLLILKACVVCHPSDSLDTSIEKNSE
Assay: Binding affinity to adenosine A3 receptor
Settings: not given

Row | Ki [nM] | Compound
3 | 80 | CCN(C(C)=O)c1ccc(OC)c2nc(NC(=O)c3ccnn3C)sc12

Tested on: not listed separately
Assay: Cmax in Han Wistar rat at 50 mg/kg, po up to 24 hrs by LC-MS analysis
Format: ADME, organism-based
Parameters: dose 50 mg/kg, route oral
Settings: in vivo

Row | Cmax [ng/mL] | Compound
4 | 7420 | CCN(C(C)=O)c1ccc(OC)c2nc(NC(=O)c3ccnn3C)sc12

Tested on: not listed separately
Assay: Clearance in Han Wistar rat at 2.5 mg/kg, iv up to 24 hrs by LC-MS analysis
Format: ADME, organism-based
Parameters: dose 2.5 mg/kg, route intravenous
Settings: in vivo
In short: as §1

Row | clearance [mL/min/kg] | Compound
5 | 46 | CCN(C(C)=O)c1ccc(OC)c2nc(NC(=O)c3ccnn3C)sc12

Biological target: T2, Adenosine receptor A1 (Homo sapiens, UniProt P30542)
T2 sequence (P30542 whole entry): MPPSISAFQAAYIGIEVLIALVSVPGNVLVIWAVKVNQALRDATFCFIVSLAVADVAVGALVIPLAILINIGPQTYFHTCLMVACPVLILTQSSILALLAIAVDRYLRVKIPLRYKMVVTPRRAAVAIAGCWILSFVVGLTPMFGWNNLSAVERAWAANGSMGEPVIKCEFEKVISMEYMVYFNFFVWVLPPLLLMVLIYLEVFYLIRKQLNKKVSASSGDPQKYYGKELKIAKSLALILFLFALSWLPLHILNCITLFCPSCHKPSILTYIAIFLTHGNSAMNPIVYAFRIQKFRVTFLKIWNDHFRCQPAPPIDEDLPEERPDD
Assay: Displacement of [3H]-DPCPX from human adenosine A1 receptor expressed in CHO-K1 cells after 1 hr by scintillation counting
Format: cell-based
Settings: not given
In short: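 Commercial human A1 membranes (10 µg/well) in HEPES 50 mM, NaCl 100 mM, MgCl2 1 mM buffer; competition against [3H]-DPCPX (4.8 nM final), 1 h at room temperature with orbital shaking. Filtration harvest on polyethyleneimine-treated (0.5%) glass-fibre plates, air-dried, scintillation counting.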

Row | Ki [nM] | Compound
6 | 71 | CCN(C(C)=O)c1ccc(OC)c2nc(NC(=O)c3ccc(C#N)cc3)sc12
7 | 390 | CCN(C(C)=O)c1ccc(OC)c2nc(NC(=O)c3ccc(S(C)(=O)=O)cc3)sc12
8 | 30 | CCN(C(C)=O)c1ccc(Cl)c2nc(NC(=O)c3ccc(F)cc3)sc12
9 | 1600 | COc1ccc(N(CC(=O)N(C)C)C(C)=O)c2sc(NC(=O)c3ccc(F)cc3)nc12
10 | 160 | CCN(C(C)=O)c1ccc(OC)c2nc(NC(=O)c3ccc(C(=O)N4CCOCC4)cc3)sc12
11 | 300 | CCN(C(C)=O)c1ccc(OC)c2nc(NC(=O)c3ccc(C(=O)N4CCCCC4)cc3)sc12
12 | 78 | CCN(C(C)=O)c1ccc(OC)c2nc(NC(=O)c3ccc(-n4cccn4)cc3)sc12
13 | 110 | CCN(C(C)=O)c1ccc(OC)c2nc(NC(=O)c3ccc(NS(C)(=O)=O)cc3)sc12
14 | 100 | CCN(C(C)=O)c1ccc(OC)c2nc(NC(=O)c3ccnn3C)sc12

Biological target: Adenosine receptor A2a (Homo sapiens, UniProt P29274)
Assay: Displacement of [3H]-ZM241385 from human adenosine A2A receptor expressed in CHO-K1 cells after 1 hr by scintillation counting
Format: cell-based
Settings: not given

Adenosine receptor A2a, sequence (P29274 whole entry): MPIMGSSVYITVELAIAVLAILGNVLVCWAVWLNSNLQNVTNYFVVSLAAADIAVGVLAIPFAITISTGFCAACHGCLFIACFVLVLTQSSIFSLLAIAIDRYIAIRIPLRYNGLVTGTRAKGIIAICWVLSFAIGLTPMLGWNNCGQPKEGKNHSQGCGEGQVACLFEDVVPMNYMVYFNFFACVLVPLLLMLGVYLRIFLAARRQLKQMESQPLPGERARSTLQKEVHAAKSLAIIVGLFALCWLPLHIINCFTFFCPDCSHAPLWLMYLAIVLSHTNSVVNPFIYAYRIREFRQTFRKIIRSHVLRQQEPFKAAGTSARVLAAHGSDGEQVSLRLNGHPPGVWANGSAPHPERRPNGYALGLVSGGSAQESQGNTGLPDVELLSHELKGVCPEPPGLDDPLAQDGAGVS

Row | Ki [nM] | Compound
15 | 50 | CCN(C(C)=O)c1ccc(OC)c2nc(NC(=O)c3ccc(C#N)cc3)sc12
16 | 92 | CCN(C(C)=O)c1ccc(OC)c2nc(NC(=O)c3ccc(S(C)(=O)=O)cc3)sc12
17 | 15 | CCN(C(C)=O)c1ccc(Cl)c2nc(NC(=O)c3ccc(F)cc3)sc12
18 | 480 | COc1ccc(N(CC(=O)N(C)C)C(C)=O)c2sc(NC(=O)c3ccc(F)cc3)nc12
19 | 76 | CCN(C(C)=O)c1ccc(OC)c2nc(NC(=O)c3ccc(C(=O)N4CCOCC4)cc3)sc12
20 | 100 | CCN(C(C)=O)c1ccc(OC)c2nc(NC(=O)c3ccc(C(=O)N4CCCCC4)cc3)sc12
21 | 66 | CCN(C(C)=O)c1ccc(OC)c2nc(NC(=O)c3ccc(-n4cccn4)cc3)sc12
22 | 46 | CCN(C(C)=O)c1ccc(OC)c2nc(NC(=O)c3ccc(NS(C)(=O)=O)cc3)sc12
23 | 51 | CCN(C(C)=O)c1ccc(OC)c2nc(NC(=O)c3ccnn3C)sc12

Tested on: not listed separately
Assay: Half life in Han Wistar rat at 50 mg/kg, po up to 24 hrs by LC-MS analysis
Format: ADME, organism-based
Parameters: dose 50 mg/kg, route oral
Settings: in vivo
In short: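 Male Han Wistar rats (n = 4 per route): iv 2.5 mg/kg via tail vein in DMA/PEG 400/40% HPBCD/H2O, or po 50 mg/kg in Capmul PG8 by intubation tube. Plasma sampled up to 24 h after dosing, drug levels measured by LC–MS.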

Row | half-life [h] | Compound
24 | 2.1 | CCN(C(C)=O)c1ccc(OC)c2nc(NC(=O)c3ccnn3C)sc12

Tested on: not listed separately
Assay: Extrapolated AUC in Han Wistar rat at 2.5 mg/kg, iv up to 24 hrs by LC-MS analysis
Format: ADME, organism-based
Parameters: time < 24 hr, dose 2.5 mg/kg, route intravenous
Settings: in vivo

Row | AUC at 24 h [ng·h/mL] | Compound
25 | 929 | CCN(C(C)=O)c1ccc(OC)c2nc(NC(=O)c3ccnn3C)sc12

Biological target: T3, Adenosine receptor A2b (Homo sapiens, UniProt P29275)
T3 sequence (P29275 whole entry): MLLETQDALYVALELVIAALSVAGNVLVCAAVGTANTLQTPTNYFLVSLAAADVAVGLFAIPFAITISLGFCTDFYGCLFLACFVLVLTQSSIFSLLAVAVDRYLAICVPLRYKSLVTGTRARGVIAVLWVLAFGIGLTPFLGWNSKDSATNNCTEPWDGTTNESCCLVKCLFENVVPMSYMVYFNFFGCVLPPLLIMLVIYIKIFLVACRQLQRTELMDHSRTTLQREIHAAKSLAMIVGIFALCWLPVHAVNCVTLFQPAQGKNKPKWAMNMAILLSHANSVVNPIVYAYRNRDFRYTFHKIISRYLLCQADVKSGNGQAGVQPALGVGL
Assay: Antagonist activity at human adenosine A2B receptor expressed in CHO cells assessed as inhibition of adenosine-induced cAMP production
Format: functional, cell-based
Settings: not given
In short: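 CHO cells stably transfected with human A2B receptor, grown overnight as monolayer (7500 cells/well), washed with Krebs buffer, then exposed to compounds in Krebs buffer (final DMSO 1.1%) for 20–25 min. Wells emptied, cells lysed and cAMP measured with an enzyme-fragment complementation cAMP kit for adherent cells.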

Row | IC50 [nM] | Compound
26 | 28 | CCN(C(C)=O)c1ccc(OC)c2nc(NC(=O)c3ccc(C#N)cc3)sc12
27 | 36 | CCN(C(C)=O)c1ccc(OC)c2nc(NC(=O)c3ccc(S(C)(=O)=O)cc3)sc12
28 | 23 | CCN(C(C)=O)c1ccc(Cl)c2nc(NC(=O)c3ccc(F)cc3)sc12
29 | 600 | COc1ccc(N(CC(=O)N(C)C)C(C)=O)c2sc(NC(=O)c3ccc(F)cc3)nc12
30 | 21 | CCN(C(C)=O)c1ccc(OC)c2nc(NC(=O)c3ccc(C(=O)N4CCOCC4)cc3)sc12
31 | 16 | CCN(C(C)=O)c1ccc(OC)c2nc(NC(=O)c3ccc(C(=O)N4CCCCC4)cc3)sc12
32 | 21 | CCN(C(C)=O)c1ccc(OC)c2nc(NC(=O)c3ccc(-n4cccn4)cc3)sc12
33 | 37 | CCN(C(C)=O)c1ccc(OC)c2nc(NC(=O)c3ccc(NS(C)(=O)=O)cc3)sc12
34 | 21 | CCN(C(C)=O)c1ccc(OC)c2nc(NC(=O)c3ccnn3C)sc12

Biological target: T3, Adenosine receptor A2b
Assay: Displacement of [3H]ZM241385 from human adenosine A2B receptor expressed in CHO cells after 1 hr by scintillation counting
Format: cell-based
Settings: not given
In short: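 Whole CHO cells expressing human A2B receptor, harvested mechanically from 80% confluent flasks, frozen, then resuspended in assay buffer on assay day. Competition against [3H]ZM241385 (30 nM final), 1 h at room temperature with shaking. Harvest on 0.5% polyethyleneimine-treated filter plates, air-dried, scintillation counting.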

Row | Ki [nM] | Compound
35 | 10 | CCN(C(C)=O)c1ccc(OC)c2nc(NC(=O)c3ccc(C#N)cc3)sc12
36 | 19 | CCN(C(C)=O)c1ccc(OC)c2nc(NC(=O)c3ccc(S(C)(=O)=O)cc3)sc12
37 | 7 | CCN(C(C)=O)c1ccc(OC)c2nc(NC(=O)c3ccc(C(=O)N4CCOCC4)cc3)sc12
38 | 4 | CCN(C(C)=O)c1ccc(OC)c2nc(NC(=O)c3ccc(C(=O)N4CCCCC4)cc3)sc12
39 | 18 | CCN(C(C)=O)c1ccc(OC)c2nc(NC(=O)c3ccc(-n4cccn4)cc3)sc12
40 | 22 | CCN(C(C)=O)c1ccc(OC)c2nc(NC(=O)c3ccc(NS(C)(=O)=O)cc3)sc12
41 | 8 | CCN(C(C)=O)c1ccc(OC)c2nc(NC(=O)c3ccnn3C)sc12
